In ChEMBL document CHEMBL1154186, “Synthesis, kinase inhibitory potencies, and in vitro antiproliferative evaluation of new Pim kinase inhibitors” (J Med Chem, 2009) one finds Activity and IC50 data, which are given here for 4 compounds.

The IC50 is the concentration that gives 50% inhibition. A lower IC50 goes with greater potency in that assay.

Each structure is given as a SMILES string.

Assay [1] in a line: Inhibition of PKA assessed as residual enzyme activity at 10 uM relative to untreated control. In outline: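 PKA (5-20 m-units) was assayed in 8 mM Mops pH 7.5 and 0.2 mM EDTA, with LRRASLG at 300 µM and [γ-33P]ATP at 20 µM plus 10 mM Mg acetate, 30 min at 21 °C, then P81 filter capture. Compound at 10 µM; % residual activity versus uninhibited control, duplicates.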
Assay [2] addresses Homeodomain-interacting protein kinase 3 (Homo sapiens) (UniProt Q9H422). The assay can be described thus: Inhibition of HIPK3 assessed as residual enzyme activity at 10 uM relative to untreated control. In outline: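 Kinases of human origin, except CK1δ, which is rat. Run in 50 mM Tris/HCl pH 7.5, 0.1 mM EGTA, 0.1% 2-mercaptoethanol and 10 mM Mg acetate, with [γ-33P]ATP at 20 µM, 30 min at 21 °C. Acid-stopped and captured on P81 filters. Compound tested at 10 µM; residual % of uninhibited control, duplicate determinations.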

The subject of assay [3] is MKK1 (Oryctolagus cuniculus). The assay can be described thus: Inhibition of MKK1 assessed as residual enzyme activity at 10 uM relative to untreated control.
For assay [4], the target named is RAC-alpha serine/threonine-protein kinase (Homo sapiens) (UniProt P31749). Kind of assay: Inhibition of PKBalpha assessed as residual enzyme activity at 10 uM relative to untreated control. In outline:
(§1)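 Radiometric filter-binding assay at 21 °C for 30 min. Mix: 50 mM Tris/HCl pH 7.5, 0.1 mM EGTA, 0.1% 2-mercaptoethanol, 10 mM Mg acetate and [γ-33P]ATP (800 cpm/pmol) at 5 µM. Stopped with orthophosphoric acid and spotted on P81. Compound at 10 µM; activity given as % remaining versus no-inhibitor control, duplicates. Kinases human full-length unless noted.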

Assay [5] addresses T1, Aurora kinase C (Homo sapiens) (UniProt Q9UQB9).
T1 sequence (whole entry): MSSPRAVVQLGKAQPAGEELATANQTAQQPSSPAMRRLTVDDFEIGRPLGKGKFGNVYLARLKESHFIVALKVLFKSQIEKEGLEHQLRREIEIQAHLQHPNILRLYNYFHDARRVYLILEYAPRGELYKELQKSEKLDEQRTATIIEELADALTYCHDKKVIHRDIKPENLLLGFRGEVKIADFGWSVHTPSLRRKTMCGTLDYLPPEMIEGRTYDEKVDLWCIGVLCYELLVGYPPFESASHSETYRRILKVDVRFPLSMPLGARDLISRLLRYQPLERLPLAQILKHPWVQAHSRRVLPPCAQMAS
The assay can be described thus: Inhibition of AURORA C assessed as residual enzyme activity at 10 uM relative to untreated control. In outline:
as §1

A further assay has as its system PA-1. The assay can be described thus: Antiproliferative activity against human PA1 cells after 48 hrs by resazurin dye reduction assay. The format is functional, cell-based. The conditions noted are these: PA-1, 48 h. In outline: (§2)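 Cells (human fibroblast primary culture, or PC3, DU145 or PA1 cancer lines) were kept as monolayers in Glutamax MEM with Earle's salts, 10% FCS, pyruvate, nonessential amino acids and gentamicin, at 37 °C in 5% CO2. 5×10^3 cells/well adhered for 16 h, then had 48 h continuous drug exposure (20 mM DMSO stock). Resazurin 25 µg/mL for 1 h; fluorescence ex 530/em 590 nm. IC50 from blank-corrected concentration–survival curves versus control wells.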
(In general: Resazurin is reduced to fluorescent resorufin, in cell work by metabolically active cells.)

For a further assay, the system named is DU-145. Kind of assay: Antiproliferative activity against human DU145 cells after 48 hrs by resazurin dye reduction assay. The conditions noted are these: DU-145, 48 h. It is filed as functional, cell-based. In outline: as §2
A short description of assay [6]: Antiproliferative activity against human fibroblasts after 48 hrs by resazurin dye reduction assay. It is filed as cell-based. The conditions noted are these: Fibroblast. The method in brief:
as §2

The subject of the next assay is PC-3. Kind of assay: Antiproliferative activity against human PC3 cells after 48 hrs by resazurin dye reduction assay. The format is functional, cell-based. The note with it: PC-3, 48 h. In outline: as §2

Sequence of RAC-alpha serine/threonine-protein kinase (Homo sapiens) (P31749 whole entry): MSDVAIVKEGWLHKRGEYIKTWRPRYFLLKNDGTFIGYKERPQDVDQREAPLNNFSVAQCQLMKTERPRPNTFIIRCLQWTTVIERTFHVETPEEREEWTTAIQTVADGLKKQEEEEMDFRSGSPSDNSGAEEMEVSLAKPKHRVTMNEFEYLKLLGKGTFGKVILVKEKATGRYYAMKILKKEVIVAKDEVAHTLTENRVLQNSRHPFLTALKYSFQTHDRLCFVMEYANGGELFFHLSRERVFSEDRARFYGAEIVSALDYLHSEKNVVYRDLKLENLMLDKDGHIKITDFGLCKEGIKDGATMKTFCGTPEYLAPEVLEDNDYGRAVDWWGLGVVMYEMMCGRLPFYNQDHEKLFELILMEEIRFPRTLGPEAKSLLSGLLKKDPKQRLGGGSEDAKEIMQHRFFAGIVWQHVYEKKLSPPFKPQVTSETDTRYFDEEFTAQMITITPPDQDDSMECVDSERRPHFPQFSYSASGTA
Sequence of Homeodomain-interacting protein kinase 3 (Homo sapiens) (Q9H422 whole entry, looked up): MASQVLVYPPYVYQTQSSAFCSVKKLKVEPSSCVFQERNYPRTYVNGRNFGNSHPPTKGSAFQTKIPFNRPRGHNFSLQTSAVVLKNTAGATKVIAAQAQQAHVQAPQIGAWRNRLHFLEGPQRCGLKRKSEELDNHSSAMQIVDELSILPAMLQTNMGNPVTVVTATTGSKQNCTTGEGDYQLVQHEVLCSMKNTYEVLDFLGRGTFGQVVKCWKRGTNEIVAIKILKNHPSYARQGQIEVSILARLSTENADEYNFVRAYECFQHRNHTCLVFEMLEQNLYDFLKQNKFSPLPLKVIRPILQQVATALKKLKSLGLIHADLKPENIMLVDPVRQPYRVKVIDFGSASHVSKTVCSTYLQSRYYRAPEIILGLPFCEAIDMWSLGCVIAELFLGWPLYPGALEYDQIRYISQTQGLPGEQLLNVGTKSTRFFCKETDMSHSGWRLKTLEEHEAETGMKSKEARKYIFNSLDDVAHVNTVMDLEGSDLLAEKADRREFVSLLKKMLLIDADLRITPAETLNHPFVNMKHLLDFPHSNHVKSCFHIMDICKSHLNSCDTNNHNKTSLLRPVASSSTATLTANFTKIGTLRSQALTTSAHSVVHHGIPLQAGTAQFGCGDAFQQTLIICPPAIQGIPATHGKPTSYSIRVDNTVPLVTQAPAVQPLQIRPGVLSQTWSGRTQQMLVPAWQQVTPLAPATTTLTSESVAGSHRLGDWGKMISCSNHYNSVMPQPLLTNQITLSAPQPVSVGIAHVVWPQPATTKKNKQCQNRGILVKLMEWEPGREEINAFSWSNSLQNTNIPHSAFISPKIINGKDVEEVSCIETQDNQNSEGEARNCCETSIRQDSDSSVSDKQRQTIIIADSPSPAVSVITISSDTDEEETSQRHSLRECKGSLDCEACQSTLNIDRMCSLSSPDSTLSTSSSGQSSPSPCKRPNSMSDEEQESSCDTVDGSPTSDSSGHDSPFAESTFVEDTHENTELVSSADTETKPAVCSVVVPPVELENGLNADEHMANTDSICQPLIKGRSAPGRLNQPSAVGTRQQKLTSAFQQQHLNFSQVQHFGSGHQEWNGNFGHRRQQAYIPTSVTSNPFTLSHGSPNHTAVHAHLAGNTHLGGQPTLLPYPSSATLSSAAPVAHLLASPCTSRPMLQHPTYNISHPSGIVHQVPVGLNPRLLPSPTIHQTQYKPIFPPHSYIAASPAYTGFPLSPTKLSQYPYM

As to `c1ccc2c(c1)[nH]c1c2ccc2cc[nH]c21`, the Activity in assay [1] came out at 95%; in [2] it was 97%; in assay [3], 87%; in [4], 120%; in assay [5], 85%.
As for `O=Cc1c[nH]c2c1ccc1c3ccccc3[nH]c12`, the Activity in assay [1] is 60%; in [2] it was 64%; in assay [4], 96%; in [5], 79%. The IC50 in the assay on PA-1 was found to be 4.5 µM; in the assay on DU-145, 26 µM; in [6] it was 21 µM; in the assay with PC-3 it was 9.5 µM.
As to `O=Cc1c[nH]c2ccc3c4ccccc4[nH]c3c12`, the Activity stood at 83% in [1]; 100% in [2]; 104% in assay [3]; 112% in assay [4]; 104% in [5].
Turning to `c1ccc2c(c1)[nH]c1c3cc[nH]c3ccc21`, the Activity in assay [1] stood at 96%; in assay [2], 106%; in [3], 75%; in [4], 110%; in [5], 99%.
